Among the data in ChEMBL document CHEMBL4513216, “Probing the Open Global Health Chemical Diversity Library for Multistage-Active Starting Points for Next-Generation Antimalarials” (ACS Infect Dis, 2020) are cytotoxicity values, retold here.

A short description of the series: Toxicity liver stage against HepG2, at 10uM. The series is classed as cell-based. Also on record: test concentration 10 uM, cell line HepG2-A16-CD81EGFP. To be noted: human, HepG2-A16-CD81EGFP cells; read-out: INHIBITION
The method in brief:
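Uninfected HepG2-A16-CD81EGFP cells, 3 × 10^3 per well, 1536-well, plated on prespotted compound at 10 μM final, parasite-free screening media added to match infected plates; puromycin 10 μM positive, DMSO 0.5% negative; run in parallel with 48 h PbLuc assay at 37 °C, 5% CO2; viability by CellTiter-Glo luminescence, normalized to controls.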
For the compound `O=C(C1CC1)N1CCC(C(=O)N2CCC(c3ccc(F)cc3)C2)CC1` (stereo unspecified), the cytotoxicity at 10 µM was -46.3%. Take `CCN1CCC2(CC1)CC(NCc1ccncc1)c1ccccc1O2` (stereo unspecified): the cytotoxicity at 10 µM worked out at 0.254%. For the compound `Cc1ccc2cc(C(=O)NCCN3CCS(=O)(=O)CC3)c(C)nc2c1`, the cytotoxicity at 10 µM is 10.5%.

Regarding `Cc1cc(CN(CCO)Cc2cc(Br)ccc2F)no1`, the cytotoxicity at 10 µM is 3.46%. In the case of `CCCNC(=O)CNc1cc(C(=O)N2CCSCC2)ccc1C`, the cytotoxicity at 10 µM was -5.91%.

Take `Cc1nc(C)n(C2CCCN(C(=O)CCc3cn(C)nc3C)C2)n1` (stereo unspecified): the cytotoxicity at 10 µM was -11.5%. Take `Cc1cnc(N)c(C(=O)C2CCN(C(=O)c3cnc(C)nc3C)CC2)c1`: the cytotoxicity at 10 µM was -18%. Next, `Cc1csc(CNCC(C)c2nc3ccccc3o2)n1` (stereo unspecified): -15.6%; `OC(COCc1ccco1)CN1CCc2c(ncn2C2CC2)C1` (stereo unspecified): -0.885%. Next, `O=C(NCCn1cccc1)C(c1ccccc1)N1CCCC1` (stereo unspecified): -0.288%. As for `CCCN1CCN(C(=O)c2cccnc2-n2cncn2)CC1`, the figure is 5.28%; as for `Cc1nn(C)cc1C(=O)N1CCC(C(=O)c2nc3ccccc3s2)CC1`, 8.12%.

Regarding `O=C1CO[C@@H]2CN(S(=O)(=O)c3ccccc3)C[C@H]2N1CC1CC1`, the cytotoxicity at 10 µM was -3.1%. Next, `CN(Cc1ccncc1)C(=O)c1ccc(F)c(NS(C)(=O)=O)c1`: -0.453%.

With `Cc1cc(C2CCCN(C(=O)c3cnn(C)c3)C2)ccn1` (stereo unspecified), the cytotoxicity at 10 µM was -2.83%. With `Cc1cccc(NCCOc2cccc(C#N)c2)c1C(N)=O`, the cytotoxicity at 10 µM was -3.59%. As for `Cc1ccc(CN(CCCn2ccnc2)Cc2c[nH]nc2C(C)(C)C)s1`, the figure is -3.91%; as for `CCc1ccc(C(=O)N2CCN(CC(O)c3ccccc3)CC2)o1` (stereo unspecified), -2.54%; as for `COc1ccc(CN(C)Cc2c(C)noc2C)c(Br)c1OC`, -0.2%. Regarding `CC(C)(C)c1n[nH]c(C2CN(C(=O)c3cc(C4CC4)[nH]n3)CCO2)n1` (stereo unspecified), the cytotoxicity at 10 µM is -7.2%. Next, `Cc1noc(C)c1-c1ccc(C2CCCN2C(=O)c2cccnn2)nc1` (stereo unspecified): -18.9%; `CN(C)c1cc(C2CCCN(C(=O)Cn3cc(Cl)cn3)C2)ccn1` (stereo unspecified): -23.2%; `CCCS(=O)(=O)N1CCN(C(C)(C)CO)CC1`: -0.45%. Next, `Cc1ccc2ncccc2c1CN1CC[C@H](N(C)C)[C@H](CCC(=O)O)C1`: -148%; `CCn1nc2c(cc1=O)CN(Cc1ccc(-n3cccn3)cc1)CC2`: -134%; `Cc1nnc(NC(=O)N2CCCN(C3CCCC3)CC2)s1`: -3.16%. As for `COCCNC(=O)[C@H]1C[C@H]2OCC[C@H]2N(Cc2ccoc2)C1`, the figure is -75.7%.

Regarding `CC(C)(C)C(=O)NS(=O)(=O)c1ccc(F)cc1C(F)(F)F`, the cytotoxicity at 10 µM was -1.18%. For `CN1[C@H](CO)C[C@H](CNCc2ccc(CO)o2)[C@@H]1c1ccccc1F`, the cytotoxicity at 10 µM was -9.37%. Regarding `COc1cccc(CNC(=O)c2nc3c(s2)CCN(C(C)=O)CC3)c1`, the cytotoxicity at 10 µM was -77.4%. With `CC(C)[C@@H]1CN(C(=O)C2(c3ccccc3)CCN(C)CC2)C[C@H]1N(C)C`, the cytotoxicity at 10 µM was -32%. For the compound `Cc1nc(Oc2ccccc2F)sc1C(=O)O`, the cytotoxicity at 10 µM is -11.2%. As to `COc1ccccc1Cc1cncc(N2CC(C(=O)O)C2)n1`, the cytotoxicity at 10 µM turned out to be 2.71%. Next, `CCN1C(=O)C(C)(C)c2cc(NC(=O)c3ccco3)ccc21`: -10.2%; `CC(C)N1CCC2(CCN(C(=O)c3cccnc3)CC2)C1`: 5.27%; `CCN1CCC(CC(=O)NCCc2nc(C)c(Cl)s2)CC1`: -7.43%.

`CS(=O)(=O)c1cccc(C(N)c2ccc(F)cc2)c1` (stereo unspecified): the cytotoxicity at 10 µM is -19.9%.

For `CCN(CC)[C@H]1COC[C@@H]2CN(Cc3cnn(C)c3)C[C@@H]21`, the cytotoxicity at 10 µM was 11.5%. As for `COC(=O)CNC(=O)N1CCN(c2nc3ccccc3n2C)CC1`, the figure is -9.46%. Next, `O=C(O)C1CCCN1c1nc(-c2ccc(Cl)c(Cl)c2)cc(C(F)(F)F)n1` (stereo unspecified): 32.1%; `CS(=O)(=O)NC1CCN(C(=O)c2coc(CN3CCOCC3)c2)CC1`: 3.54%. With `CNc1ccnc(NCCC(=O)Nc2ccccc2OC)n1`, the cytotoxicity at 10 µM was -1.62%. As for `NS(=O)(=O)N1CCc2ccc(NC(=O)CCc3ccncc3)cc21`, the figure is 2.68%; as for `O=C(NCc1cn2c(n1)SCC2)c1cn(CCN2CCCCC2)nn1`, -3.69%.

With `CC(C)(C)NC(=O)CCOc1cccc(F)c1`, the cytotoxicity at 10 µM is -4.95%.

With `CCCn1cc(C(=O)NCCCC(N)=O)c2ccccc21`, the cytotoxicity at 10 µM stood at 6.13%. Regarding `Cc1ccncc1C(=O)N1C[C@@H]2CN(c3ncccn3)C[C@]2(C(=O)O)C1`, the cytotoxicity at 10 µM stood at 2.36%. Next, `CN(Cc1ccncn1)C(=O)c1cccc(CCC(C)(C)O)c1`: -4.27%; `CN(Cc1ccc(F)cc1)Cc1nc(-c2cnccn2)no1`: 1.27%; `O=C(C1CCC2(CCN(c3nncs3)CC2)CO1)N1CCCC1` (stereo unspecified): 9.46%. As for `COc1ccccc1OCC(=O)N1CCC[C@]2(C[C@@H](OC)CO2)C1`, the figure is 1.04%; as for `CC(=O)Nc1nc(C(=O)N2CCCCC2Cn2cccn2)cs1` (stereo unspecified), -31.4%; as for `CCc1nnsc1C(=O)N1CCCN(Cc2ccccc2)CC1`, 7.57%. As for `Cc1ccc(CN2CCOC3(CCCN(c4cccc(F)c4)C3)C2)o1` (stereo unspecified), the figure is -70%. Consider `CC(C)Nc1ncnc2c1CCN(C(=O)[C@H]1CCCO1)CC2`, for which the cytotoxicity at 10 µM is -0.685%. `COc1ccc2c(c1)OCC(Cc1ccnc(N)n1)C2` (stereo unspecified): the cytotoxicity at 10 µM is -0.651%. Turning to `CN(C)C1CCCN(C(=O)NCCc2cc(F)ccc2F)C1` (stereo unspecified), the cytotoxicity at 10 µM is -1.05%. As to `CN1CCCC1c1ccc(C(=O)Nc2c3c(nn2C)CCC3)s1` (stereo unspecified), the cytotoxicity at 10 µM is -7.3%. Next, `CC(C)C(=O)N1CCN(Cc2cnn(C)c2)CC2(CC(=O)N(C)C2)C1` (stereo unspecified): 3.42%; `CN(Cc1cnccn1)C(=O)c1ccnc(OC2CCC2)c1`: 0.0711%. Next, `Cc1ccsc1CNc1ccc(C(=O)N2CCNC(=O)C2)cn1`: 7.04%; `O[C@H]1CC[C@@H](Cc2cc(-c3ccccc3)on2)O[C@@H]1CNCC1CC1`: -6.21%. Next, `OCC(CO)N1CCCC(Cc2ccnc(Nc3ccccn3)c2)C1` (stereo unspecified): -13.5%; `O=C(c1ccc(NC2CC2)nc1)N1CCCC(n2cccn2)C1` (stereo unspecified): -12.2%; `CC(Oc1ccccc1C(F)(F)F)C(=O)NCC(=O)N1CCCC1` (stereo unspecified): 5.12%.

Turning to `O=C([C@H]1CCCO1)N1CCc2ncc(CN3CCOCC3)n2CC1`, the cytotoxicity at 10 µM is -72.3%. Next, `c1coc(CN2C[C@@H]3OCCN(CC4CCCO4)[C@@H]3C2)c1` (stereo partly specified): -83.1%; `CC(=O)Nc1ccc(CNC(=O)CNCc2snnc2C)cc1`: 8.43%. Regarding `Cc1nc(CN2CCC3(CC2)NC(=O)CC3c2cccnc2)cs1` (stereo unspecified), the cytotoxicity at 10 µM is -2.27%.

Regarding `Cc1ncsc1C(=O)N(Cc1cccs1)C1CC1`, the cytotoxicity at 10 µM is -6.13%. As for `CSCC(CCO)NC(=O)Nc1ccc(C)cc1C` (stereo unspecified), the cytotoxicity at 10 µM came out at 1.82%.
